Columns and labels:
DU-145 [1] = test: Growth inhibition of human DU145 cells after 72 hrs by MTT assay; format: functional, cell-based; conditions: DU-145, 72 h
Procedure, shortened: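 Du145 human prostate carcinoma cells were screened by MTT cell-growth inhibition assay. IC50 values are means of three experiments.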

DU-145 [2] = test: Induction of apoptosis in human DU145 cells at 10 uM assessed as dead cell level after 72 hrs by AnnexinV conjugated 7- AAD staining by flow cytometry; format: functional
Procedure, shortened: (§1)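 Du145 human prostate carcinoma cells exposed to compound for 72 h, then stained with Annexin V and 7-AAD and analysed by flow cytometry. Annexin V detects phosphatidylserine externalised to the outer membrane leaflet, and 7-AAD enters only membrane-compromised cells. Dead cells were those positive for both stains. Untreated cells served as control.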

DU-145 [3] = test: Induction of apoptosis in human DU145 cells at 10 uM assessed as live cell level after 72 hrs by AnnexinV conjugated 7- AAD staining by flow cytometry; format: functional
Procedure, shortened: (§2)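 Du145 cells were treated for 72 h and stained with Annexin V conjugate plus 7-AAD. Flow cytometry read PS externalization and membrane integrity, scoring cells as live (double negative), early apoptotic, or late apoptotic/necrotic (double positive). Untreated cells served as the control.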

HT-29 = test: Antiproliferative activity against human HT-29 cells after 72 hrs by MTT assay; format: functional, cell-based; conditions: HT-29, 72 h
DU-145 [4] = test: Induction of apoptosis in human DU145 cells at 5 uM assessed as late apoptosis/ necrotic cells level after 72 hrs by AnnexinV conjugated 7- AAD staining by flow cytometry; format: functional; procedure, shortened: as §2
KB = test: Antiproliferative activity against human KB cells after 72 hrs by MTT assay; format: functional, cell-based
IMR-90 = test: Antiproliferative activity against human IMR90 cells after 72 hrs by MTT assay; format: cell-based; conditions: IMR-90, 72 h
DU-145 [5] = test: Induction of apoptosis in human DU145 cells at 5 uM assessed as live cell level after 72 hrs by AnnexinV conjugated 7- AAD staining by flow cytometry; format: functional; procedure, shortened: as §2
OS-RC-2 = test: Antiproliferative activity against human OS-RC2 cells after 72 hrs by MTT assay; format: functional, cell-based; conditions: OS-RC-2, 72 h
[6] = Antiproliferative activity against human L78 cells after 72 hrs by MTT assay; format: functional, cell-based; conditions: L78, 72 h
MOLT-4 = test: Antiproliferative activity against human MOLT4 cells after 72 hrs by MTT assay; format: functional, cell-based; conditions: MOLT-4, 72 h
SGC-7901 = test: Antiproliferative activity against human SGC7901 cells after 72 hrs by MTT assay; format: functional, cell-based; conditions: SGC-7901, 72 h
HepG2 = test: Antiproliferative activity against human HepG2 cells after 72 hrs by MTT assay; format: functional, cell-based; conditions: HepG2, 72 h
HeLa = test: Antiproliferative activity against human HeLa cells after 72 hrs by MTT assay; format: functional, cell-based
MCF7 = test: Antiproliferative activity against human MCF7 cells after 72 hrs by MTT assay; format: functional, cell-based; conditions: MCF7, 72 h
U-251 = test: Antiproliferative activity against human U251 cells after 72 hrs by MTT assay; format: functional, cell-based; conditions: U-251, 72 h
DU-145 [7] = test: Induction of apoptosis in human DU145 cells at 5 uM assessed as early apoptosis level after 72 hrs by AnnexinV conjugated 7- AAD staining by flow cytometry; format: functional; procedure, shortened: as §2
A549 = test: Antiproliferative activity against human A549 cells after 72 hrs by MTT assay; format: functional, cell-based; conditions: A549, 72 h
DU-145 [8] = test: Induction of apoptosis in human DU145 cells at 5 uM assessed as dead cell level after 72 hrs by AnnexinV conjugated 7- AAD staining by flow cytometry; format: functional; procedure, shortened: as §1
DU-145 [9] = test: Induction of apoptosis in human DU145 cells at 10 uM assessed as late apoptosis/ necrotic cells level after 72 hrs by AnnexinV conjugated 7- AAD staining by flow cytometry; format: functional; procedure, shortened: as §2
HT-1080 = test: Antiproliferative activity against human HT1080 cells after 72 hrs by MTT assay; format: functional, cell-based; conditions: HT-1080, 72 h
DU-145 [10] = test: Induction of apoptosis in human DU145 cells at 10 uM assessed as early apoptosis level after 72 hrs by AnnexinV conjugated 7- AAD staining by flow cytometry; format: functional; procedure, shortened: as §2

Row | SMILES | IC50 (DU-145 [1]) | IC50 (HT-29) | IC50 (IMR-90) | IC50 (OS-RC-2) | IC50 [6] | IC50 (MOLT-4) | IC50 (SGC-7901) | IC50 (U-251) | IC50 (HT-1080) | other results
1 | O=C1C(O)=C([C@H]2CC[C@H](c3ccc(Cl)cc3)CC2)C(=O)c2ccccc21 [ATOVAQUONE] | 29300 nM |  |  |  |  |  |  |  |  | 
2 | Cc1ccccc1N1CCN(C2=CC(=O)c3ccccc3C2=O)CC1 | 5700 nM |  |  |  |  |  |  |  |  | 
3 | O=C1C=C(N2CCC(c3ccccc3)CC2)C(=O)c2ccccc21 | 6000 nM |  |  |  |  |  |  |  |  | 
4 | O=C1C=C(N2CCN(c3ccc(Br)cc3)CC2)C(=O)c2ccccc21 | > 50000 nM |  |  |  |  |  |  |  |  | 
5 | O=C1C=C(N2CCN(c3ccc(F)cc3)CC2)C(=O)c2ccccc21 | 11700 nM |  |  |  |  |  |  |  |  | 
6 | O=C1C=C(N2CCN(c3ccccc3)CC2)C(=O)c2c(O)ccc(O)c21 | 1300 nM | 2600 nM | > 50000 nM | 1500 nM | 1900 nM | > 50000 nM | 2500 nM | 6100 nM | 2800 nM | Activity (DU-145 [2]): 0.53%; Activity (DU-145 [3]): 0.95%; Activity (DU-145 [4]): 71.34%; IC50 (KB): 1400 nM; Activity (DU-145 [5]): 7.48%; IC50 (HepG2): 5400 nM; IC50 (HeLa): 2100 nM; IC50 (MCF7): 3000 nM; Activity (DU-145 [7]): 19.8%; IC50 (A549): 1700 nM; Activity (DU-145 [8]): 1.39%; Activity (DU-145 [9]): 84.76%; Activity (DU-145 [10]): 13.77%
7 | O=C1C=C(N2CCN(c3ccccc3Cl)CC2)C(=O)c2c(O)cccc21 | 2300 nM | 1400 nM | 16900 nM | 2500 nM | 5200 nM | 27600 nM | 8200 nM | 8000 nM | 5800 nM | IC50 (KB): 4400 nM; IC50 (HepG2): 7700 nM; IC50 (HeLa): 7200 nM; IC50 (MCF7): 23800 nM; IC50 (A549): 4500 nM
8 | COc1cccc2c1C(=O)c1c(O)c3c(c(O)c1C2=O)C[C@@](O)(C(=O)CO)C[C@@H]3O[C@H]1C[C@H](N)[C@H](O)[C@H](C)O1 [DOXORUBICIN] |  | 1300 nM | 1000 nM | 5400 nM | 2400 nM | 2 nM | 900 nM | 600 nM | 100 nM | 
